In paper PMC3082038 (Cancer Chemotherapy and Pharmacology, 2010):

Legend:
Type in all cases: in vivo, human
urinary VEGF = test: Angiogenesis-related factor: urinary VEGF
Outline: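 Plasma and urine were collected from patients before treatment and after day 8 and day 28 of oral test compound dosing, and analysed at a central commercial laboratory. ELISA kits were used for human VEGF (plasma and urine), ELAM-1, VCAM-1 and soluble t-PA. Soluble PAI-1 was measured by latex photometric immunoassay. Values are reported as median (range) per time point.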

solid tumors = test: Antitumor effect
[1] = system: Japanese patients with solid tumors; test: Phase I safety: drug-related adverse events, DLT, MTD, recommended dose; details: for Recommended dosage: after-meal conditions
Outline: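 Dose escalation used three-patient cohorts, alternating b.i.d. and t.i.d., starting at 200 mg/m2 b.i.d. Oral dosing was by body surface area for 28 days continuously. b.i.d. doses were taken within 1 h after meals, about 12 h apart; t.i.d. doses about 6 or 12 h apart. Patients were assessed at least weekly and graded by NCI-CTC v2.0. DLT: grade ≥3 non-haematological or grade ≥4 haematological drug-related event. MTD: DLT in 2/3 or 3/6 patients.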

[2] = Pt 4, SCLC, b.i.d. 400 mg/m^2 (1,200 mg/day)
[3] = Pt 19, NSCLC, t.i.d. 400 mg/m^2 (2,400 mg/day)
[4] = b.i.d. 200 mg/m^2 × 2, n = 3, G1
[5] = b.i.d. 200 mg/m^2 × 2, n = 3, G2
[6] = b.i.d. 400 mg/m^2 × 2, n = 6, G1
[7] = b.i.d. 400 mg/m^2 × 2, n = 6, G2
[8] = b.i.d. 400 mg/m^2 × 2, n = 6, G3
[9] = b.i.d. 500 mg/m^2 × 2, n = 3, G1
[10] = b.i.d. 500 mg/m^2 × 2, n = 3, G2
[11] = t.i.d. 200 mg/m^2 × 3, n = 6, G1
[12] = t.i.d. 200 mg/m^2 × 3, n = 6, G2
[13] = t.i.d. 400 mg/m^2 × 3, n = 6, G1
[14] = t.i.d. 400 mg/m^2 × 3, n = 6, G2
[15] = t.i.d. 400 mg/m^2 × 3, n = 6, G4

Cc1[nH]c(/C=C2\C(=O)Nc3ccccc32)c(C)c1CCC(=O)O [TSU-68, (Z)-5-[(1,2-dihydro-2-oxo-3H-indol-3-ylidene)methyl]-2,4-dimethyl-1H-pyrrole-3-propanoic acid]
9 (37.5) no. (%): Nauseous, Total no. (%) ([1]; all dose levels, n = 24)
7 (29.2) no. (%): Headache, Total no. (%) ([1]; all dose levels, n = 24)
5 (20.8) no. (%): Abdominal pain upper, Total no. (%) ([1]; all dose levels, n = 24) | Back pain, Total no. (%) ([1]; all dose levels, n = 24) | Pleural effusion, Total no. (%) ([1]; all dose levels, n = 24)
not reached: MTD (maximum tolerated dose) ([1]; t.i.d. after meals, up to 400 mg/m^2)
43.5%: NC patients (solid tumors; 10/23 evaluable patients) | Tumor control rate (solid tumors; 10/23 patients)
3: Number of patients with drug-related Discoloration urine/stool [1, 4] | No. maximum grade (patients, drug-related adverse events) [1, 5] | Number of patients with drug-related Discoloration urine/stool [1, 9] | Number of patients with drug-related Malaise [1, 9] | Number of patients with drug-related Nauseous [1, 9] | No. maximum grade (patients, drug-related adverse events) [1, 10] | Number of patients with drug-related Vomiting [1, 11] | Number of patients with drug-related Blood albumin decreased [1, 13] | Number of patients with drug-related Diarrhea [1, 13] | Number of patients with drug-related Face edema [1, 13] | Number of patients with drug-related Malaise [1, 13]
162 days: TTP (time to progression) (solid tumors; Pt 1, Cervical ca., b.i.d. 200 mg/m^2 (800 mg/day))
162.5 pg/mL: Urinary VEGF, median (urinary VEGF; day 28, 22 patients)
1: Number of patients with drug-related Alkaline phosphatase increased [1, 4] | Number of patients with drug-related Blood albumin decreased [1, 4] | Number of patients with drug-related Diarrhea [1, 4] | Number of patients with drug-related Malaise [1, 4] | Number of patients with drug-related Serum total protein decreased [1, 4] | Number of patients with drug-related Blood albumin decreased [1, 5] | Number of patients with drug-related Diarrhea [1, 5] | Number of patients with drug-related Malaise [1, 5] | Number of patients with drug-related Nauseous [1, 5] | Number of patients with drug-related Vomiting [1, 5] | Number of patients with drug-related Abdominal pain [1, 6] | Number of patients with drug-related Abdominal pain upper [1, 6] | Number of patients with drug-related Back pain [1, 6] | Number of patients with drug-related Headache [1, 6] | Number of patients with drug-related Pleural effusion [1, 6] | Number of patients with drug-related γ-glutamyltransferase increased [1, 6] | Number of patients with drug-related Anorexia [1, 7] | Number of patients with drug-related Back pain [1, 7] | Number of patients with drug-related Nauseous [1, 7] | Number of patients with drug-related Serum total protein decreased [1, 7] | No. maximum grade (patients, drug-related adverse events) [1, 8] | Number of patients with drug-related Anorexia [1, 8] | Number of patients with drug-related Dyspnea [1, 8] | Number of patients with drug-related Hypoxia [1, 8] | Number of patients with drug-related Pleural effusion [1, 8] | Number of patients with drug-related Abdominal pain upper [1, 9] | Number of patients with drug-related Alkaline phosphatase increased [1, 9] | Number of patients with drug-related Blood albumin decreased [1, 9] | Number of patients with drug-related Diarrhea [1, 9] | Number of patients with drug-related Face edema [1, 9] | Number of patients with drug-related Headache [1, 9] | Number of patients with drug-related Pleural effusion [1, 9] | Number of patients with drug-related Serum total protein decreased [1, 9] | Number of patients with drug-related Abdominal pain upper [1, 10] | Number of patients with drug-related Headache [1, 10] | Number of patients with drug-related Serum total protein decreased [1, 10] | No. maximum grade (patients, drug-related adverse events) [1, 11] | Number of patients with drug-related Abdominal pain [1, 11] | Number of patients with drug-related Nauseous [1, 11] | Number of patients with drug-related Pleural effusion [1, 11] | Number of patients with drug-related Serum total protein decreased [1, 11] | Number of patients with drug-related γ-glutamyltransferase increased [1, 11] | Number of patients with drug-related Back pain [1, 12] | Number of patients with drug-related Blood albumin decreased [1, 12] | Number of patients with drug-related Diarrhea [1, 12] | Number of patients with drug-related Abdominal pain [1, 13] | Number of patients with drug-related Anorexia [1, 13] | Number of patients with drug-related Nauseous [1, 13] | Number of patients with drug-related Pleural effusion [1, 13] | Number of patients with drug-related Serum total protein decreased [1, 13] | Number of patients with drug-related Alkaline phosphatase increased [1, 14] | Number of patients with drug-related Anorexia [1, 14] | Number of patients with drug-related Diarrhea [1, 14] | No. maximum grade (patients, drug-related adverse events) [1, 15] | Number of patients with drug-related Pericardial effusion [1, 15]
65 days: TTP (time to progression) (solid tumors; Pt 17, NSCLC, t.i.d. 200 mg/m^2 (1,200 mg/day))
400 mg/body: Recommended dose suggested by the Independent Data Monitoring Committee ([1]; b.i.d. after meals)
4: Number of patients with drug-related Malaise [1, 6] | Number of patients with drug-related Diarrhea [1, 11]
24 (100) no. (%): Discoloration urine/stool, Total no. (%) ([1]; all dose levels, n = 24)
1 (4.2) no. (%): Dyspnea, Total no. (%) ([1]; all dose levels, n = 24) | Hypoxia, Total no. (%) ([1]; all dose levels, n = 24) | Pericardial effusion, Total no. (%) ([1]; all dose levels, n = 24)
2 patients: Patients experiencing DLTs ([1]; 400 mg/m^2 b.i.d. dose level, three plus three patients, grade 3 dyspnea, hypoxemia, pleural effusion and anorexia, and unacceptable grade 2 anorexia)
17 (70.8) no. (%): Diarrhea, Total no. (%) ([1]; all dose levels, n = 24)
13 (54.2) no. (%): Alkaline phosphatase increased, Total no. (%) ([1]; all dose levels, n = 24)
G4 (DLT): Toxicity ≥ G3-4 [1, 3]
≥ 28 days: TTP (time to progression) (solid tumors; [3]) | TTP (time to progression) (solid tumors; Pt 23, Colon ca., t.i.d. 400 mg/m^2 (1,800 mg/day))
20 (83.3) no. (%): Blood albumin decreased, Total no. (%) ([1]; all dose levels, n = 24)
2: Number of patients with drug-related Anorexia [1, 4] | Number of patients with drug-related Abdominal pain [1, 5] | Number of patients with drug-related Anorexia [1, 6] | Number of patients with drug-related Blood albumin decreased [1, 6] | Number of patients with drug-related Nauseous [1, 6] | Number of patients with drug-related Vomiting [1, 6] | Number of patients with drug-related Abdominal pain [1, 7] | Number of patients with drug-related Blood albumin decreased [1, 7] | Number of patients with drug-related Headache [1, 7] | Number of patients with drug-related γ-glutamyltransferase increased [1, 7] | Number of patients with drug-related Anorexia [1, 9] | Number of patients with drug-related Vomiting [1, 9] | Number of patients with drug-related Blood albumin decreased [1, 10] | Number of patients with drug-related Alkaline phosphatase increased [1, 11] | Number of patients with drug-related Anorexia [1, 11] | Number of patients with drug-related Face edema [1, 11] | Number of patients with drug-related Abdominal pain [1, 12] | Number of patients with drug-related Abdominal pain upper [1, 12] | Number of patients with drug-related Alkaline phosphatase increased [1, 13] | Number of patients with drug-related Headache [1, 13] | Number of patients with drug-related γ-glutamyltransferase increased [1, 13] | Number of patients with drug-related Abdominal pain [1, 14] | Number of patients with drug-related Back pain [1, 14] | Number of patients with drug-related Blood albumin decreased [1, 14]
6 (25.0) no. (%): Face edema, Total no. (%) ([1]; all dose levels, n = 24) | γ-glutamyltransferase increased, Total no. (%) ([1]; all dose levels, n = 24)
≥ 254 days: TTP (time to progression) (solid tumors; Pt 14, Soft tissue sa., t.i.d. 200 mg/m^2 (600 mg/day))
8 (33.3) no. (%): Vomiting, Total no. (%) ([1]; all dose levels, n = 24)
≥ 217 days: TTP (time to progression) (solid tumors; Pt 20, Colon ca., t.i.d. 400 mg/m^2 (1,800 mg/day))
0: No. maximum grade (patients, drug-related adverse events) [1, 4] | No. maximum grade (patients, drug-related adverse events) ([1]; b.i.d. 200 mg/m^2 × 2, n = 3, G3) | No. maximum grade (patients, drug-related adverse events) ([1]; b.i.d. 200 mg/m^2 × 2, n = 3, G4) | No. maximum grade (patients, drug-related adverse events) [1, 6] | No. maximum grade (patients, drug-related adverse events) ([1]; b.i.d. 400 mg/m^2 × 2, n = 6, G4) | No. maximum grade (patients, drug-related adverse events) [1, 9] | No. maximum grade (patients, drug-related adverse events) ([1]; b.i.d. 500 mg/m^2 × 2, n = 3, G3) | No. maximum grade (patients, drug-related adverse events) ([1]; b.i.d. 500 mg/m^2 × 2, n = 3, G4) | No. maximum grade (patients, drug-related adverse events) ([1]; t.i.d. 200 mg/m^2 × 3, n = 6, G3) | No. maximum grade (patients, drug-related adverse events) ([1]; t.i.d. 200 mg/m^2 × 3, n = 6, G4) | No. maximum grade (patients, drug-related adverse events) [1, 13] | No. maximum grade (patients, drug-related adverse events) ([1]; t.i.d. 400 mg/m^2 × 3, n = 6, G3)
144 pg/mL: Urinary VEGF, median (urinary VEGF; day 8, 23 patients)
28 days: Median time to progression (solid tumors; all dose levels)
≤ 400 mg/m^2: Recommended dosage ([1]; b.i.d.) | Recommended dosage ([1]; t.i.d.)
218 days: Median survival period (solid tumors; all dose levels)
<31 to 1210 pg/mL: Urinary VEGF, range (urinary VEGF; day 8, 23 patients)
G3 (DLT): Toxicity ≥ G3-4 [1, 2]
68 to 730 pg/mL: Urinary VEGF, range (urinary VEGF; day 28, 22 patients)
12 (50.0) no. (%): Anorexia, Total no. (%) ([1]; all dose levels, n = 24)
6: Number of patients with drug-related Alkaline phosphatase increased [1, 6] | Number of patients with drug-related Discoloration urine/stool [1, 6] | Number of patients with drug-related Discoloration urine/stool [1, 11] | Number of patients with drug-related Malaise [1, 11] | Number of patients with drug-related Discoloration urine/stool [1, 13]
11 (45.8) no. (%): Abdominal pain, Total no. (%) ([1]; all dose levels, n = 24)
not found: PR patient (solid tumors; 23 evaluable patients) | Dose-limiting toxicity (DLT) ([1]; 500 mg/m^2 b.i.d. dose level)
61 days: TTP (time to progression) (solid tumors; Pt 8, Cholecystis ca., b.i.d. 400 mg/m^2 (1,200 mg/day))
18 (75.0) no. (%): Malaise, Total no. (%) ([1]; all dose levels, n = 24)
64 days: TTP (time to progression) (solid tumors; Pt 2, NSCLC, b.i.d. 200 mg/m^2 (800 mg/day))
≥ 29 days: TTP (time to progression) (solid tumors; [2]) | TTP (time to progression) (solid tumors; Pt 9, NSCLC, b.i.d. 400 mg/m^2 (1,200 mg/day))
5: Number of patients with drug-related Diarrhea [1, 6] | No. maximum grade (patients, drug-related adverse events) [1, 7] | Number of patients with drug-related Blood albumin decreased [1, 11] | No. maximum grade (patients, drug-related adverse events) [1, 12] | No. maximum grade (patients, drug-related adverse events) [1, 14]
– (DLT): Toxicity ≥ G3-4 ([1]; Pt 5, NSCLC, b.i.d. 400 mg/m^2 (1,200 mg/day))
